# Bioassay records: PubChem, several laboratories
# Most compounds without a hit are left out; they make up all but 1.5% or so of the library.
# CSN deneddyl inh: CSN deneddylation inhibition. Q92905. Purified CSN, SCF-Nedd8-OG deneddylation, fluorescence polarization. inhibition, % at 12.5 µM. 360,000 tested, 0.38% active;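 active = pattern-corrected inhibition above about 35%, with an unprinted fluorescence ratio check between 0.5 and 1.5, limit read from the data, passing the limit was not always enough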;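 also: 0% = enzyme with substrate and 100% = substrate without enzyme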
#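 Assay system: purified human Csn5 enzyme expressed in HEK293T cells; measure: % inhibition; also added: SCFSkp2-Nedd8OG substrate at 10 nM final; technique: fluorescence polarization; times: reaction 90 min, room temperature; medium: Tris buffer pH 7.5, NaCl, DTT, Tween-20, trehalose, ovalbumin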
# Rpn11 inh: blocks the human proteasome subunit Rpn11. O00487. human 26S proteasome, Ub4-pepOG fluorescence polarization; 20S core pre-blocked with epoxomicin. inhibition, % at 20 µM. 360,000 tested, 0.59% active;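 active = inhibition at 20 µM, scaled to each plate's controls, above about 33%, limit read from the data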
# TPT1 inh: C. albicans TPT1 enzyme inhibition | recombinant caTPT1, FP RNA substrate dephosphorylation | inhibition, % at 5 µM | 300,000 tested, 0.81% active | AID 1962;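 active = inhibition above the mean of all tested compounds plus 3 SD, set per screening campaign, cut at about 24% in these data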;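 also: plate controls were DMSO alone for no effect and ferristatin control at 100 nM for full effect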
# HNF4A DNA FP: change in binding of human HNF4 alpha to DNA; HNF4a-FITC DNA binding, fluorescence polarization, 1 h; activity change, % at 10 µM; 360,000 tested, 0.3% active; AID 1224865; in the data active = activity change above about 30%, passing the limit was not always enough
# Rpn11 confirm: Rpn11 inhibition confirmation, single concentration; 1,900 tested, 29% active; AID 602318; shares compounds with Rpn11 inh; purified human 26S proteasome, Ub4-pepOG fluorescence polarization; proteasome pretreated with epoxomicin; inhibition, % at 20 µM
# MMP-2 counter: blocks human MMP-2, flagging nonselective RPN11 hits; shares compounds with Rpn11 inh; recombinant MMP-2, FRET peptide cleavage fluorescence; inhibition, % at 20 µM; 1,900 tested, 4% active;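 also: human MMP-2 activated beforehand with APMA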
# Thrombin inh: counter-screen for RPN11 inhibitors: inhibition of bovine thrombin | inhibition, % at 20 µM | bovine thrombin cleavage of Ub4-pepOG, fluorescence polarization | 1,900 tested, 13% active | shares compounds with Rpn11 inh | AID 602333;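 active = mean inhibition at least 40% at 20 µM, or signal 3 deviations below plate average, so some actives read negative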;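 also: plate controls were thrombin with DMSO for no effect and buffer wells lacking thrombin for full effect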
# Target sequence (P00735 whole entry, looked up): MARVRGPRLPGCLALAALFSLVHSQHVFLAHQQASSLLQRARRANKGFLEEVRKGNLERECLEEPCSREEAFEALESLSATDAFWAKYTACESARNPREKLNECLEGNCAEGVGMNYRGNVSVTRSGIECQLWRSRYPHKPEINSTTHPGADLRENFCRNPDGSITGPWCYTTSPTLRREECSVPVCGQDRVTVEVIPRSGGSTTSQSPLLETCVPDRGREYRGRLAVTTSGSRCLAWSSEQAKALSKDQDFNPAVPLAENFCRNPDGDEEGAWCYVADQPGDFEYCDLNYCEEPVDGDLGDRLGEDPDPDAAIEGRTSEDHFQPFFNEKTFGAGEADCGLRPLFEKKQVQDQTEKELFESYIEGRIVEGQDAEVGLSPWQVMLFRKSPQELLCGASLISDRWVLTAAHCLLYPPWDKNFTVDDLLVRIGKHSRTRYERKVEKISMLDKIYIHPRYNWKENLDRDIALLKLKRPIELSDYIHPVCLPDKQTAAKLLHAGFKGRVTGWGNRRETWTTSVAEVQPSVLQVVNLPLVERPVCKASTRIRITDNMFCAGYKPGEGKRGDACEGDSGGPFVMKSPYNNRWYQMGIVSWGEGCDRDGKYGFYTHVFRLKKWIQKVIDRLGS
# An asterisk follows results filed as active; x = not tested or not shown. Rule as the data show it, unless noted: active = inhibition above about 40%; inactive = the rest.
SMILES,CSN deneddyl inh,Rpn11 inh,TPT1 inh,HNF4A DNA FP,Rpn11 confirm,MMP-2 counter,Thrombin inh
Cc1nc2ccc(NC(=O)[C@@H](NC(=O)c3c(F)cccc3F)C(C)C)cc2s1,9,50*,x,32,58*,-43,70*
Cc1ccc(C)c(OCc2cc(C(=O)NC3CCOC(C)(C)C3)no2)c1 (centres undefined),-4,-7,0,1,x,x,x
COc1ccc(N2CCN(C(=O)c3ccc4c(c3)NC(=O)C(CSCc3ccccc3F)N4)CC2)cc1 (centres undefined),2,47*,x,34,31,30,22
Nc1c(C(=O)NCc2ccc3c(c2)OCO3)c2nc3ccccc3nc2n1CCCN1CCOCC1,4,51*,11,4,25,-26,-5
CCOC(=O)/C=C/c1cccc(OC)c1O,-4,x,x,1,x,x,x
Cc1ccc(C(=O)COC(=O)c2cc(=O)[nH]c3ccccc23)cc1C,20,100*,-6,-2,59*,13,4
COc1ccc(NS(=O)(=O)c2cc([N+](=O)[O-])ccc2N/N=C/c2c(C)[nH]c3ccccc23)cc1,18,65*,x,77*,44*,-26,-16
Cc1onc(-c2ccccc2)c1C(=O)Nc1nc2c(s1)C(=O)CC(C)(C)C2,-5,117*,-1,11,2,-2,-16
CCOC(=O)c1nc2cc3n(c(CC(C)C)c-2c1C)CC(C)=C3C,9,56*,13,14,18,6,14
C=CCn1c(SCC(=O)Nc2ccccc2C)nnc1-c1ccncc1,0,2,-1,-3,x,x,x
C[C@H]1CN([C@@H](C)CO)S(=O)(=O)c2ccc(Br)cc2O[C@@H]1CN(C)C(=O)C1CCOCC1,-2,-1,x,2,x,x,x
N#CC1=C(N)Oc2cc(O)c(C=Nc3ccccc3)cc2C1c1ccccc1 (centres undefined),-1,2,3,4,x,x,x
CCOC(=O)C1CCCN(C2=NC(=O)/C(=C/c3ccc(OC)c(OC)c3)S2)C1 (centres undefined),-4,0,-2,2,x,x,x
CCN(CC)CCNC(=O)c1c(O)c2c([nH]c1=O)CCCC2,-2,-13,1,5,x,x,x
Cc1cc(C)c2c(N)c(C(=O)c3ccc(Cl)cc3)sc2n1,-9,-7,-3,1,x,x,x
CCC(C)(C(=O)NC1CCCC1)N(Cc1cccs1)C(=O)Cc1cccs1 (centres undefined),-1,3,0,-1,x,x,x
COc1ccccc1NC(=O)C1=C(C)Nc2ncnn2C1c1cccs1 (centres undefined),4,78*,4,1,-11,-6,-12
N#C/C(=C\Nc1ccc2cn[nH]c2c1)c1nc(-c2ccc(Cl)cc2)cs1,15,39,13,8,x,x,x
O=C1Nc2ccccc2OCc2c1cccc2[N+](=O)[O-],-5,34*,-3,-3,-11,4,-24
CS(=O)(=O)c1ccc(NS(=O)(=O)c2ccc(Cl)c(C(=O)NCc3ccco3)c2)cc1,-2,-8,x,-1,x,x,x
CC(=O)C1CCC2C3CCC4=CC(=O)C=CC4(C)C3C(=O)CC12C (centres undefined),-2,0,x,1,x,x,x
CCOC(=O)COc1nc(-c2ccco2)cc(-c2ccco2)c1C#N,34,26,8,7,x,x,x
CCOc1ccc2nc(NC(=O)Cn3[nH]c(=O)c4ccccc4c3=O)sc2c1,14,68*,21,33,56*,-4,25
O=C(/C=C/c1ccc(F)cc1)N1CC[C@@]2(O)CCCC[C@H]2C1,-5,3,-1,-1,x,x,x
COc1ccc(CC(=O)Nc2ccc(-c3nc4cc(C)ccc4o3)c(O)c2)cc1OC,5,66*,1,12,9,-23,7
COc1ccc(/C=C2\SC(=S)N(CCCC(=O)Nc3ccc(C(=O)O)cc3)C2=O)cc1OC,8,56*,23,21,67*,-24,52*
CC1(C(=O)NS(=O)(=O)c2cccc(Cl)c2)CCN1C(=O)C1CCCCC1 (centres undefined),1,-13,x,-4,x,x,x
O=C(CCCSc1nc(-c2ccco2)cc(C(F)(F)F)n1)NCc1cccs1,4,33*,5,5,11,-6,6
